What was measured:
Type in all cases: functional
[1] = test system: EKVX; experiment: Cytotoxicity against human EKVX cells assessed as cell growth at 10 uM after 48 hrs by sulforhodamine B assay; details: read-out: Activity
Method in brief: (§1)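 Five-dose NCI panel run at 0.01, 0.1, 1, 10 and 100 µM. Cells were in RPMI 1640 with 5% FBS and 2 mM L-glutamine, seeded at 5000–40,000 cells/well and pre-incubated 24 h. Drug was diluted from a DMSO stock into medium with 50 µg/ml gentamicin. Exposure was 48 h at 37 °C, 5% CO2. Cells were fixed with cold TCA and stained with 0.4% SRB, read at 515 nm. Percent growth came from time-zero, control and test absorbances.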

[2] = test system: RPMI-8226; experiment: Cytotoxicity against human RPMI8226 cells assessed as cell growth at 0.1 uM after 48 hrs by sulforhodamine B assay; details: RPMI-8226, 48 h, read-out: Activity
[3] = test system: EKVX; experiment: Cytotoxicity against human EKVX cells assessed as cell growth at 0.01 uM after 48 hrs by sulforhodamine B assay; details: read-out: Activity; method in brief: as §1
[4] = test system: NCI-H522; experiment: Cytotoxicity against human NCI-H522 cells assessed as cell growth at 10 uM after 48 hrs by sulforhodamine B assay; details: NCI-H522, 48 h, read-out: Activity
[5] = test system: HT-29; experiment: Cytotoxicity against human HT-29 cells assessed as cell growth at 100 uM after 48 hrs by sulforhodamine B assay; details: HT-29, 48 h, read-out: Activity; method in brief: as §1
[6] = test system: SF-295; experiment: Cytotoxicity against human SF295 cells assessed as cell growth at 10 '-5 M after 48 hrs by sulforhodamine B assay; details: SF-295, 48 h, read-out: Activity
[7] = test system: EKVX; experiment: Cytotoxicity against human EKVX cells assessed as cell growth at 100 uM after 48 hrs by sulforhodamine B assay; details: read-out: Activity; method in brief: as §1
[8] = test system: A498; experiment: Cytotoxicity against human A498 cells assessed as cell growth at 1 uM after 48 hrs by sulforhodamine B assay; details: A498, 48 h, read-out: Activity
Method in brief: (§2)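 NCI-60 five-dose screen. Cells were grown in RPMI 1640 with 5% FBS and 2 mM L-glutamine and preincubated 24 h. Compound (DMSO stock) was tested at 0.01, 0.1, 1, 10 and 100 µM for 48 h at 37 °C. Cells were fixed in situ with cold TCA (final 10%) and stained with 0.4% SRB. A515 was read, and percent growth was calculated against time-zero and control plates.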

[9] = test system: NCI-H322M; experiment: Cytotoxicity against human NCI-H322M cells assessed as cell growth at 0.01 uM after 48 hrs by sulforhodamine B assay; details: read-out: Activity
[10] = test system: SK-MEL-5; experiment: Growth inhibition of human SK-MEL-5 cells after 48 hrs by sulforhodamine B assay; details: SK-MEL-5, 48 h
Method in brief: (§3)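 Adherent NCI-60 lines were grown in RPMI 1640 with 5% FBS and 2 mM L-glutamine, plated at 5000–40,000 cells/well and preincubated 24 h. They were then exposed to five concentrations (0.01–100 µM, from a DMSO stock) for 48 h at 37 °C, 5% CO2. Cells were fixed with cold TCA (10% final, 60 min, 4 °C) and stained with 0.4% SRB. Dye was solubilized in 10 mM Tris base and A515 read. GI50 was derived from time-zero, control and treated absorbances.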

[11] = test system: UACC-62; experiment: Cytotoxicity against human UACC62 cells assessed as cell growth at 10 uM after 48 hrs by sulforhodamine B assay; details: UACC-62, 48 h, read-out: Activity
[12] = test system: T47D; experiment: Cytotoxicity against human T47D cells assessed as cell growth at 0.1 uM after 48 hrs by sulforhodamine B assay; details: read-out: Activity
[13] = test system: SK-OV-3; experiment: Growth inhibition of human SKOV3 cells after 48 hrs by sulforhodamine B assay; details: SK-OV-3, 48 h; method in brief: as §3
[14] = Cytotoxicity against human Hs 578T cells assessed as cell growth at 1 uM after 48 hrs by sulforhodamine B assay; details: read-out: Activity; method in brief: as §1
[15] = test system: SK-MEL-5; experiment: Cytotoxicity against human SK-MEL-5 cells assessed as cell growth at 1 uM after 48 hrs by sulforhodamine B assay; details: SK-MEL-5, 48 h, read-out: Activity
[16] = test system: ACHN; experiment: Cytotoxicity against human ACHN cells assessed as cell growth at 1 uM after 48 hrs by sulforhodamine B assay; details: read-out: Activity; method in brief: as §2
[17] = test system: SNB-75; experiment: Cytotoxicity against human SNB75 cells assessed as cell growth at 100 uM after 48 hrs by sulforhodamine B assay; details: SNB-75, 48 h, read-out: Activity
[18] = test system: MDA-MB-435; experiment: Cytotoxicity against human MDA-MB-435 cells assessed as cell growth at 1 uM after 48 hrs by sulforhodamine B assay; details: MDA-MB-435, 48 h, read-out: Activity
[19] = test system: OVCAR-4; experiment: Cytotoxicity against human OVCAR4 cells assessed as cell growth at 1 uM after 48 hrs by sulforhodamine B assay; details: OVCAR-4, 48 h, read-out: Activity
[20] = test system: NCI/ADR-RES; experiment: Cytotoxicity against human NCI/ADR-RES cells assessed as cell growth at 100 uM after 48 hrs by sulforhodamine B assay; details: read-out: Activity
[21] = test system: HT-29; experiment: Cytotoxicity against human HT-29 cells assessed as cell growth at 10 uM after 48 hrs by sulforhodamine B assay; details: HT-29, 48 h, read-out: Activity; method in brief: as §1
[22] = test system: COLO 205; experiment: Cytotoxicity against human COLO205 cells assessed as cell growth at 100 uM after 48 hrs by sulforhodamine B assay; details: COLO 205, 48 h, read-out: Activity; method in brief: as §2
[23] = test system: SF-295; experiment: Cytotoxicity against human SF295 cells assessed as cell growth at 10 uM after 48 hrs by sulforhodamine B assay; details: SF-295, 48 h, read-out: Activity
[24] = test system: SNB-75; experiment: Cytotoxicity against human SNB75 cells assessed as cell growth at 10 '-5 M after 48 hrs by sulforhodamine B assay; details: SNB-75, 48 h, read-out: Activity
[25] = test system: MCF7; experiment: Cytotoxicity against human MCF7 cells assessed as cell growth at 1 uM after 48 hrs by sulforhodamine B assay; details: MCF7, 48 h, read-out: Activity
[26] = test system: Malme-3M; experiment: Cytotoxicity against human MALME-3M cells assessed as cell growth at 1 uM after 48 hrs by sulforhodamine B assay; details: read-out: Activity
[27] = test system: ACHN; experiment: Cytotoxicity against human ACHN cells assessed as cell growth at 0.01 uM after 48 hrs by sulforhodamine B assay; details: read-out: Activity; method in brief: as §2
[28] = test system: T47D; experiment: Cytotoxicity against human T47D cells assessed as cell growth at 1 uM after 48 hrs by sulforhodamine B assay; details: read-out: Activity
[29] = test system: COLO 205; experiment: Cytotoxicity against human COLO205 cells assessed as cell growth at 1 uM after 48 hrs by sulforhodamine B assay; details: COLO 205, 48 h, read-out: Activity; method in brief: as §2
[30] = test system: SF-539; experiment: Cytotoxicity against human SF539 cells assessed as cell growth at 0.1 uM after 48 hrs by sulforhodamine B assay; details: SF-539, 48 h, read-out: Activity
[31] = Growth inhibition of human Hs 578T cells after 48 hrs by sulforhodamine B assay; details: for CC50: read-out: LC50 (the source's name); method in brief: as §3
[32] = test system: OVCAR-5; experiment: Cytotoxicity against human OVCAR5 cells assessed as cell growth at 10 '-5 M after 48 hrs by sulforhodamine B assay; details: OVCAR-5, 48 h, read-out: Activity
[33] = test system: ACHN; experiment: Cytotoxicity against human ACHN cells assessed as cell growth at 10 uM after 48 hrs by sulforhodamine B assay; details: read-out: Activity; method in brief: as §2

Compound	growth at 10 µM [1]	growth at 0.1 µM [2]	growth at 0.01 µM [3]	growth at 10 µM [4]	growth at 100 µM [5]	growth at 10 µM [6]	growth at 100 µM [7]	growth at 1 µM [8]	growth at 0.01 µM [9]	LC50 [10]	TGI [10]	growth at 10 µM [11]	growth at 0.1 µM [12]	LC50 [13]	TGI [13]	growth at 1 µM [14]	growth at 1 µM [15]	growth at 1 µM [16]	growth at 100 µM [17]	growth at 1 µM [18]	other results
Cc1ccc2nc(Nc3c(C)cccc3C)sc2c1	39%	100%	93%	28%	39%	18.9%	53%	53%	97%	> 100 µM	> 100 µM	23%	96%	> 100 µM	> 100 µM	64%	66%	84%	32%	-8%	growth at 1 µM [19]: 71%; growth at 100 µM [20]: 46%; growth at 10 µM [21]: 10%; growth at 100 µM [22]: 64%; growth at 10 µM [23]: 15%; growth at 10 µM [24]: -15.5%; growth at 1 µM [25]: 53%; growth at 1 µM [26]: 57%; growth at 0.01 µM [27]: 97%; growth at 1 µM [28]: 75%; growth at 1 µM [29]: 82%; growth at 0.1 µM [30]: 97%; GI50 [31]: 3.84 µM; TGI [31]: > 100 µM; CC50 [31]: > 100 µM; growth at 10 µM [32]: 65.6%; growth at 10 µM [33]: 59%
Clc1cccc(Cl)c1Nc1nc2cccc(Cl)c2s1	-89%	97%	96%	-71%	-56%	-45.1%	-73%	26%	92%	4.93 µM	2.22 µM	-85%	102%	5.95 µM	3.08 µM	49%	50%	60%	4%	46%	GI50 [10]: 1 µM; GI50 [13]: 1.6 µM; growth at 1 µM [19]: 44%; growth at 100 µM [20]: -55%; growth at 10 µM [21]: -71%; growth at 100 µM [22]: -52%; growth at 10 µM [23]: -87%; growth at 10 µM [24]: -26.9%; growth at 1 µM [25]: 46%; growth at 1 µM [26]: 52%; growth at 0.01 µM [27]: 99%; growth at 1 µM [28]: 46%; growth at 1 µM [29]: 74%; growth at 0.1 µM [30]: 100%; GI50 [31]: 0.938 µM; TGI [31]: 3.49 µM; CC50 [31]: > 100 µM; growth at 10 µM [32]: 1.07%; growth at 10 µM [33]: -99%

Source: ChEMBL document CHEMBL2040734, “Benzothiazoles: search for anticancer agents” (2012)
